Activity calls are given as the source filed them. No cut-off for these calls is given here.
Experiments:
IMR-32 = experiment: Growth inhibition of human IMR32 cells at 10 uM by sulforhodamine B assay; type: functional; conditions: read-out: GI
In short: (§1)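 Single-dose 10 µM screen by sulforhodamine B assay, reported as percent inhibition of cell proliferation. Cells grown in medium with 10% heat-inactivated FBS at 37 °C, 5% CO2, and treated at about 70% confluence or in log phase. Compounds dissolved in DMSO; controls received vehicle (<0.5% v/v).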

SiHa [1] = experiment: Growth inhibition of human SiHa cells at 10 uM by sulforhodamine B assay; type: functional; conditions: read-out: GI; in short: as §1
SW-620 = experiment: Growth inhibition of human SW620 cells at 10 uM by sulforhodamine B assay; type: functional; conditions: read-out: GI; in short: as §1
HCT-15 = experiment: Growth inhibition of human HCT15 cells at 10 uM by sulforhodamine B assay; type: functional; conditions: read-out: GI; in short: as §1
DU-145 = experiment: Growth inhibition of human DU145 cells at 10 uM by sulforhodamine B assay; type: functional; conditions: read-out: GI; in short: as §1
A549 = experiment: Growth inhibition of human A549 cells at 10 uM by sulforhodamine B assay; type: functional; conditions: read-out: GI; in short: as §1
HEp-2 = experiment: Growth inhibition of human Hep2 cells at 10 uM by sulforhodamine B assay; type: functional; conditions: read-out: GI; in short: as §1
HL-60 [2] = experiment: Growth inhibition of human HL60 cells after 48 hrs by MTT assay; type: functional, cell-based; conditions: HL-60, 48 h
SiHa [3] = experiment: Growth inhibition of human SiHa cells after 48 hrs by MTT assay; type: functional, cell-based
CV-1 = experiment: Growth inhibition of african green monkey CV1 cells after 48 hrs by MTT assay; type: cell-based; conditions: Chlorocebus aethiops, CV-1, 48 h
[4] = Therapeutic ratio of IC50 for african green monkey CV1 cells to IC50 for human HL60 cells; type: ADME, cell-based, HL-60; conditions: CV1 cells and HL60 cells, read-out: Ratio IC50
HL-60 [5] = experiment: Induction of apoptosis in human HL60 cells assessed as early apoptotic cells at 1 uM after 24 hrs using Annexin V-FITC and propidium iodide staining by flow cytometry relative to control; type: functional
In short: (§2)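 HL-60 cells (1 x 10^5 per 1.5 mL) treated 24 h, washed twice in PBS and stained in binding buffer with annexin V-FITC and PI. Flow cytometry with FITC in FL-1 (530 nm) and PI in FL-2 (585 nm), using quadrant statistics: lower right taken as apoptotic, upper right as post-apoptotic necrotic. Representative of three independent experiments.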

HL-60 [6] = experiment: Induction of apoptosis in human HL60 cells assessed as non-viable necrotic cells at 1 uM after 24 hrs using Annexin V-FITC and propidium iodide staining by flow cytometry relative to control; type: functional; in short: as §2
HL-60 [7] = experiment: Induction of apoptosis in human HL60 cells assessed as late apoptotic cells at 1 uM after 24 hrs using Annexin V-FITC and propidium iodide staining by flow cytometry relative to control; type: functional; in short: as §2
HL-60 [8] = experiment: Induction of apoptosis in human HL60 cells assessed as DNA ladder formation at 1 uM after 24 hrs by agarose gel electrophoresis; type: functional, cell-based
In short: (§3)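 Cells treated 24 h, then 2 x 10^6 cells lysed (Triton X-100 buffer, pH 8.0) with RNase at 37 °C for 90 min and proteinase-K at 50 °C for 1 h. DNA phenol/chloroform-extracted and ethanol-precipitated, then run on 1.8% agarose at 50 V for 1.5 h in TAE. Ladders viewed under UV.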

HL-60 [9] = experiment: Induction of apoptosis in human HL60 cells assessed as DNA ladder formation at 10 uM after 24 hrs by agarose gel electrophoresis; type: functional, cell-based; in short: as §3
SiHa [10] = experiment: Induction of apoptosis in human SiHa cells assessed as DNA ladder formation at 10 uM after 24 hrs by agarose gel electrophoresis; type: functional, cell-based; in short: as §3
HeLa = experiment: Induction of apoptosis in human HeLa cells assessed as DNA ladder formation at 10 uM after 24 hrs by agarose gel electrophoresis; type: functional, cell-based; in short: as §3
HL-60 [11] = experiment: Cell cycle arrest in human HL60 cells assessed as accumulation at sub-G0 phase measuring DNA damage at 1 uM after 24 hrs using propidium iodide staining by flow cytometry (reference value: 1%); type: functional
In short: (§4)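 HL-60 cells (1 x 10^5 per 1.5 mL) treated 24 h, then fixed in 70% cold ethanol at −20 °C overnight. RNase digestion (400 µg/ml) at 37 °C for 45 min, then propidium iodide (10 µg/ml) for 30 min. Flow cytometry on 10,000 events, FL2-A vs FL2-W, with doublet discrimination. Sub-G0 (hypodiploid) peak taken as apoptotic cells. Mean ± SD of three independent experiments.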

HL-60 [12] = experiment: Cell cycle arrest in human HL60 cells assessed as accumulation at G2/M phase at 1 uM after 24 hrs using propidium iodide staining by flow cytometry; type: functional, cell-based; in short: as §4
HL-60 [13] = experiment: Induction of NO production in human HL60 cells at 1 uM after 24 hrs using DAF-2DA fluorescent dye based flow cytometric analysis; type: functional, cell-based
In short: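 HL-60 cells (1 x 10^5 per 1.5 mL) preloaded 30 min with 10 µM DAF-2-DA before treatment. After 24 h exposure, cells were washed and read by flow cytometry in FL-1 as NO-positive population. Mean ± SD of three independent experiments.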

HL-60 [14] = experiment: Induction of apoptosis in human HL60 cells assessed as decrease in mitochondrial membrane potential at 1 uM after 24 hrs using rhodamine 123 staining by flow cytometry; type: functional; design: scale not given: the % may be the effect or the level left
In short: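 HL-60 cells (1 x 10^5 per 1.5 mL) treated 24 h, then stained with rhodamine-123 (5 µg/mL final) for 1 h. Washed, and propidium iodide (5 µg/mL) added just before reading. FL-1 fluorescence from 10,000 events; percentage of low Rh-123 cells taken as loss of membrane potential. Mean ± SD, n=3.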

HL-60 [15] = experiment: Inhibition of NF-kappaB expression in human HL60 cells at 1 uM after 24 hrs by Western blotting; type: functional, cell-based
In short: (§5)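 HL-60 cells treated 24 h and lysed in RIPA buffer on ice; protein measured by Bradford against a BSA standard. 50 µg resolved by SDS-PAGE and transferred to PVDF, blocked in 5% milk/TBST, then primary antibodies 1:1000 for 2 h and HRP secondary 1:1000 for 1 h. ECL detection with β-actin as loading control; bands quantified by densitometry.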

HL-60 [16] = experiment: Inhibition of Bcl-2 expression in human HL60 cells at 1 uM after 24 hrs by Western blotting; type: functional, cell-based; in short: as §5
HL-60 [17] = experiment: Induction of apoptosis in human HL60 cells assessed as blebbing of plasma membrane at 1 uM after 12 hrs by scanning electron microscopy; type: functional, cell-based
In short: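 HL-60 cells at 2 x 10^5/ml in 10% FCS medium exposed to 0.5 or 1 µM for 6–48 h; DMSO vehicle controls. Cells fixed in 2.5% glutaraldehyde in 0.1 M phosphate (pH 7.2) at 4 °C for 1 h, post-fixed in 1% OsO4 and ethanol-dehydrated. Critical-point dried, gold-coated, and imaged by SEM at 40 kV.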

HL-60 [18] = experiment: Induction of apoptosis in human HL60 cells assessed as nuclear fragmentation at 1 uM after 24 hrs by DAPI staining-based fluorescence microscopy; type: functional, cell-based
In short: (§6)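 HL-60 or PC-3 cells treated at 1 µM for 24 h. Air-dried smears fixed in methanol at −20 °C for 20 min and stained with DAPI (1 µg/mL) for 20 min at room temperature in the dark. Mounted in 90% glycerol/PBS and examined by fluorescence microscopy for nuclear morphology.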

PC-3 = experiment: Induction of apoptosis in human PC3 cells assessed as nuclear fragmentation at 1 uM after 24 hrs by DAPI staining-based fluorescence microscopy; type: functional, cell-based; in short: as §6

For `O=C(Nc1nc2ccc([N+](=O)[O-])cc2s1)c1cccnc1Nc1cc(F)c(F)c(F)c1`, the inhibition of growth at 10 µM (IMR-32) was 72%, the inhibition of growth at 10 µM (SiHa [1]) was 70% and the inhibition of growth at 10 µM (SW-620) was 70%. It also gave an inhibition of growth at 10 µM (HCT-15) of 62%, an inhibition of growth at 10 µM (DU-145) of 39% and an inhibition of growth at 10 µM (A549) of 27%. For the same molecule, the inhibition of growth at 10 µM (HEp-2) was 0%, the IC50 (HL-60 [2]) was 0.08 µM and the IC50 (SiHa [3]) was 36 µM. For the same molecule, the IC50 (CV-1) was > 100 µM, the selectivity ratio [4] was > 1250 and the Activity (HL-60 [5]) was 15%. For the same molecule, the Activity (HL-60 [6]) was 47%, the Activity (HL-60 [7]) was 8% and the Activity (HL-60 [8]) was “Active”. The Activity (HL-60 [9]) was “Active”, the Activity (SiHa [10]) was “inactive” and the Activity (HeLa) was “inactive”. The Activity (HL-60 [11]) was 94%, the Activity (HL-60 [12]) was “inactive” and the Activity (HL-60 [13]) was “inactive”. The Activity (HL-60 [14]) was 45%, the inhibition (HL-60 [15]) was “Active” and the inhibition (HL-60 [16]) was “inactive”. The Activity (HL-60 [17]) was “Active”, the Activity (HL-60 [18]) was “Active” and the Activity (PC-3) was “Active”.

— ChEMBL document CHEMBL1926589, “2-Anilinonicotinyl linked 2-aminobenzothiazoles and [1,2,4]triazolo[1,5-b] [1,2,4]benzothiadiazine conjugates as potential mitochondrial apoptotic inducers” (Bioorg Med Chem, 2011)
